Measurements from different studies.
Each line is one published result; the experiments were not run side by side.
Target: Dual specificity mitogen-activated protein kinase kinase 7 (MAP2K7, Homo sapiens, UniProt O14733)
Residues used in one study (O14733 1-419): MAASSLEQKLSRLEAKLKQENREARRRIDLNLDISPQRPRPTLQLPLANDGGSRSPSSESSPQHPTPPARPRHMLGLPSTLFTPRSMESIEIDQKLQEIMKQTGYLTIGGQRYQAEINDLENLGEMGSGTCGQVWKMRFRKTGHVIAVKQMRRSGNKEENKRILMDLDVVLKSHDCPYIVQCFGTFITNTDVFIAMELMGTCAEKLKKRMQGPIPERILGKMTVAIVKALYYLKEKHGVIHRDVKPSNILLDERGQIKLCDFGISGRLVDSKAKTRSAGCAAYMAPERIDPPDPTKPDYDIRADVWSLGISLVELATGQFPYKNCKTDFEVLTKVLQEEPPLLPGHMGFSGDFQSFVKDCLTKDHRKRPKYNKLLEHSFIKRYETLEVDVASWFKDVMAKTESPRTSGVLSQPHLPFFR

SMILES	effect on	method	concentration	remaining binding [%]
COc1cccc(CNC(=O)c2nc3scc(COCc4ccc(C(=O)O)cc4)c3c(=O)[nH]2)c1	cell-free assay	competition with immobilised ligand	1 µM	81.2
c1cncc(-c2cccc(Nc3nccc(NC4CCCCC4)n3)c2)c1	binding	competition with immobilised ligand	10 µM	100
CN(c1ccnc(CNc2nc(Nc3ccc4c(c3)CC(=O)N4)ncc2C(F)(F)F)n1)S(C)(=O)=O	cell-free assay	competition with immobilised ligand	1 µM	73
O=C(Nc1c[nH]nc1C(=O)NC1CCNCC1)c1cc(F)cc(F)c1	binding	competition with immobilised ligand	1 µM	86
CCN1CCN(Cc2ccc(C(=O)Nc3ccc(C)c(Oc4ccc5c(c4)CC(=O)N5)c3)cc2C(F)(F)F)CC1	binding	competition with immobilised ligand	1 µM	97
CS(=O)(=O)N1CCCC(NC(=O)[C@H](CCC2CCCCC2)NC(=O)c2ccc(CNc3ncnc4c3nnn4-c3ccccc3)cc2)C1 (some centres unmarked)	cell-free assay	competition with immobilised ligand	0.1 µM	100
O=C(c1ccc(Nc2ncc(Cl)c(-c3ccc(Cl)s3)n2)cc1)N1CCC(N2CCCC2)CC1	binding	competition with immobilised ligand	1 µM	82
N[C@H]1CCN(c2nccc(-c3cnn4ncccc34)n2)C1	binding	–	1 µM	93
C[C@@H](c1cccc(C#N)c1)n1cc(Cl)cc(C(N)=O)c1=N	cell-free assay	competition with immobilised ligand	1 µM	99
Nc1ncc2c(n1)-c1c([nH]c3ccc(C#CC4CC4)cc13)CCCC2	binding	competition with immobilised ligand	1 µM	100
C[C@@H]1CCN(c2nccc(-c3cnn4ncccc34)n2)C1	binding	–	1 µM	100
O=C(NCCCN1CCOCC1)c1ccc(Nc2nccc(-c3cc4ccccc4s3)n2)cc1	binding	competition with immobilised ligand	1 µM	76
Cc1cnn2ncc(-c3ccnc(N(C)C)n3)c2c1	binding	–	1 µM	71
O=C(c1ccc(Nc2ncc(Cl)c(-c3cc4ccccc4s3)n2)cc1)N1CCC(N2CCCC2)CC1	binding	competition with immobilised ligand	1 µM	96
CN(CCCC(F)(F)F)c1nccc(-c2cnn3ncccc23)n1	binding	–	1 µM	100
O=S(=O)(NC1CCC(c2cc(F)ccc2F)(S(=O)(=O)c2ccc(Cl)cc2)CC1)C(F)(F)F (centres unmarked)	cell-free assay	competition with immobilised ligand	1 µM	100
CN(C)c1nccc(-c2cnn3ncccc23)n1	binding	–	1 µM	100
CNC(=O)[C@@H]1CC[C@@H](n2c(-c3ccc4cnccc4c3)nc3ccc(C(=O)NCc4cccc(C(N)=O)c4)cc32)C1	binding	competition with immobilised ligand	1 µM	100
CC1CCCN1c1nccc(-c2cnn3ncccc23)n1 (centres unmarked)	binding	–	1 µM	100
CN(C)C(=O)Cn1cc(-c2nc([C@@](C)(c3ccc(-c4cnc(N)nc4)cc3)C3CC3)no2)cn1	cell-free assay	competition with immobilised ligand	1 µM	94
